For six compounds, pKB results are on record in ChEMBL document CHEMBL1125477, “Highly potent and selective heptapeptide antagonists of the neurokinin NK-2 receptor” (J Med Chem, 1992).

Square brackets hold non-standard residues; d marks the D form. Peptide text beside a SMILES is read from it. * marks the point of attachment. Nle = CCCC[C@H](N)C(=O)O; Bz = O=C(c1ccccc1)*

Assay [1] has as its target Substance-P receptor (Cavia porcellus) (UniProt P30547). The assay can be described thus: Compound was evaluated for antagonism of contractile response of guinea pig ileum longitudinal smooth muscle (GPI) at Tachykinin receptor 1. The format is functional, tissue-based. The procedure, abridged: (§1)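 Isolated longitudinal smooth muscle of ileum from male Dunkin-Hartley guinea-pigs (300–600 g), killed by concussion and exsanguination. Contraction to SP methyl ester (NK-1 agonist). At least two control agonist curves, then one antagonist concentration per preparation. Concentration-ratio read graphically at half-maximal response. pK_B = log(CR−1) − log[antagonist]. Mean ± SE over four to eight tissues.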

For assay [2], the target named is T1, Neuromedin-K receptor (Rattus norvegicus) (UniProt P16177).
T1 sequence (whole entry): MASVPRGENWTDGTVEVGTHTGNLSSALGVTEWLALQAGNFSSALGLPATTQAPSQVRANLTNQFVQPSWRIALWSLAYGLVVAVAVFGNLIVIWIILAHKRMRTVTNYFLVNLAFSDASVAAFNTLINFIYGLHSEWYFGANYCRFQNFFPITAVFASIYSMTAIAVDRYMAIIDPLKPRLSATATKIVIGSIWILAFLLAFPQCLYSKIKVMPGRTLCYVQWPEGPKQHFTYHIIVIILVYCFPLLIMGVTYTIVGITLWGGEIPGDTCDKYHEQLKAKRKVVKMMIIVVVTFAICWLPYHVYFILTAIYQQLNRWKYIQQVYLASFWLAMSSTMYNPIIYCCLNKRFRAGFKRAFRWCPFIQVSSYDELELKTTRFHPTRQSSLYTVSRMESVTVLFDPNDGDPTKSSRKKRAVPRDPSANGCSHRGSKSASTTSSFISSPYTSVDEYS
Description: Compound was evaluated for antagonism of contractile response of rat portal vein at Tachykinin receptor 3. The class given is functional. The procedure, abridged: (§2)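 Everted portal vein from male AHA rats (250–500 g). Contraction to senktide (NK-3). Agonist curves were repeated at least twice before exposure to one antagonist concentration per preparation. Concentration-ratio estimated graphically at the half-maximal level. pK_B = log(CR−1) − log(molar antagonist). Mean ± SE of four to eight tissues.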

Assay [3] deals with T2, Substance-K receptor (Rattus norvegicus) (UniProt P16610).
T2 sequence (whole entry): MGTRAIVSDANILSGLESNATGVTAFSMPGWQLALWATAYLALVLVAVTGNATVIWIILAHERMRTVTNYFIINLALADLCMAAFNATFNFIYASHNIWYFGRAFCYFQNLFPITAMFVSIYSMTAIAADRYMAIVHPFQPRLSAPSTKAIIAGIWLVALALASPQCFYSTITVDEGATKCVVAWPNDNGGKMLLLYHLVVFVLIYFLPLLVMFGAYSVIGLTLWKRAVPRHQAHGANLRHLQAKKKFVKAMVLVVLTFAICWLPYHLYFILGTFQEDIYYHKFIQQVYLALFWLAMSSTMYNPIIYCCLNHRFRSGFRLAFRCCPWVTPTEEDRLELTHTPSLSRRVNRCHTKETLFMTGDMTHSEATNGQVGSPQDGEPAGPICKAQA
The assay can be described thus: Compound was evaluated for antagonism of contractile response of rat colon muscularis mucosae (RC) at Tachykinin receptor 2. The format is functional, tissue-based. The following applies: Muscularis mucosa. The procedure, abridged: (§3)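 Colon muscularis mucosae from male AHA rats (250–500 g), killed by concussion and exsanguination. Contraction to neurokinin A (NK-2). At least two control agonist curves, then a single antagonist concentration per tissue. Equiactive agonist concentration-ratio taken at half-maximal response. pK_B = log(CR−1) − log[antagonist]. Mean ± SE over four to eight preparations.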

The target of assay [4] is T1, Neuromedin-K receptor (Rattus norvegicus). Description: Compound was evaluated for antagonism of contractile response of rat portal vein at tachykinin receptor 3. The format is functional. In outline:
as §2

The target of assay [5] is T2, Substance-K receptor (Rattus norvegicus). Description: Compound was evaluated for antagonism of contractile response of rat colon muscularis mucosae (RC) at tachykinin receptor 2. The class given is functional, tissue-based. To be noted: Muscularis mucosa. In outline:
as §3

For assay [6], the target named is Substance-P receptor (Cavia porcellus) (UniProt P30547). The assay can be described thus: Compound was evaluated for antagonism of contractile response of guinea pig ileum longitudinal smooth muscle (GPI) at tachykinin receptor 1. The class given is functional, tissue-based. The procedure, abridged: as §1
Substance-P receptor (Cavia porcellus), sequence (P30547 whole entry): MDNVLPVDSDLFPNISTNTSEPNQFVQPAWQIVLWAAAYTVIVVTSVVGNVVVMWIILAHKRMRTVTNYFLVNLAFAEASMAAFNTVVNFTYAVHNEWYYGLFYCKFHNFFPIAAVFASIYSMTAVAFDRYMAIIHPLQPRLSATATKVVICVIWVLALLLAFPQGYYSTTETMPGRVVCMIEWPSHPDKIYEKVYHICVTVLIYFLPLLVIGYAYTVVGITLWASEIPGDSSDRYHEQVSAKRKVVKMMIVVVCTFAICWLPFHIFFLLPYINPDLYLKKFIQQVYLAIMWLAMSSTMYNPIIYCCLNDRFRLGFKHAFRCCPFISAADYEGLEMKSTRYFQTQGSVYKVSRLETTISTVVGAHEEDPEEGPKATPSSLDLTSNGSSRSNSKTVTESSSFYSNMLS

For the compound `CCCC[C@H](NC(=O)[C@@H]1CCCN1C(=O)[C@H]1CCCN1C(=O)[C@H](Cc1ccccc1)NC(=O)[C@@H](Cc1c[nH]c2ccccc12)NC(=O)[C@H](C)NC(=O)[C@H](CCC(N)=O)NC(=O)c1ccccc1)C(N)=O`, the pKB in assay [1] worked out at 6.6; in assay [2], 5.6; in assay [3], 8.8.
For `CCCC[C@H](NC(=O)[C@@H]1CCCN1C(=O)[C@H]1CCCN1C(=O)[C@H](Cc1ccccc1)NC(=O)[C@@H](Cc1c[nH]c2ccccc12)NC(=O)[C@H](C)NC(=O)[C@H](C)NC(=O)c1ccccc1)C(N)=O` (Bz-AA[dW]F[dP]P[Nle]-NH2), the negative-log KB (pKB) in assay [1] worked out at 6.4; in assay [2], 6; in assay [3] it was 9.6.
On the same counts, the results for `CCCC[C@H](NC(=O)[C@@H]1CCCN1C(=O)[C@H]1CCCN1C(=O)[C@H](Cc1ccccc1)NC(=O)[C@@H](Cc1c[nH]c2ccccc12)NC(=O)[C@H](C)NC(=O)[C@H](C)NC(=O)OC(C)(C)C)C(N)=O` are 5.5, 4.7 and 9.3.
On the same counts, the results for `CCCC[C@H](NC(=O)[C@@H]1CCCN1C(=O)[C@H]1CCCN1C(=O)[C@H](Cc1ccccc1)NC(=O)[C@@H](Cc1c[nH]c2ccccc12)NC(=O)[C@H](C)NC(=O)[C@H](CCC(N)=O)NC(=O)OC(C)(C)C)C(N)=O` are 5.6, 5.1 and 7.9.
On to `CCCC[C@H](NC(=O)[C@H](CC(C)C)NC(=O)[C@@H](Cc1c[nH]c2ccccc12)NC(=O)[C@H](Cc1ccccc1)NC(=O)[C@@H](Cc1c[nH]c2ccccc12)NC(=O)[C@H](C)NC(=O)[C@@H](N)CCCN=C(N)N)C(N)=O`, for which the negative-log KB (pKB) was below 4.6 in assay [4], 6.2 in assay [5] and 6 in assay [6].
On the same counts, the results for `CCCC[C@H](NC(=O)[C@@H]1CCCN1C(=O)[C@H]1CCCN1C(=O)[C@H](Cc1ccccc1)NC(=O)[C@@H](Cc1c[nH]c2ccccc12)NC(=O)[C@H](C)NC(=O)[C@@H](N)CCCN=C(N)N)C(N)=O` are below 4.6, 5.9 and 4.7.
